According to ChEMBL document CHEMBL3763097, “Synthesis and biological evaluation of 5,10-dihydro-11H-dibenzo[b,e][1,4]diazepin-11-one structural derivatives as anti-cancer and apoptosis inducing agents” (Eur J Med Chem, 2016):

Legend:
[1] = test system: MCF7; assay: Cytotoxicity against human MCF7 cells assessed as growth inhibition after 72 hrs by MTT assay; assay type: functional, cell-based; details: MCF7, 72 h
Method in brief: (§1)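 Cells in RPMI 1640 (PC-3, A549, MDA-MB-231) or DMEM (U87MG, MCF-7) with 10% FBS, passages 4-10, were seeded at 3000-5000 per well and left 24 h. Compounds in DMSO/medium were added for 72 h; DMSO served as control. MTT (5 mg/mL) was added for 4 h and formazan dissolved in DMSO. Absorbance was read at 570 nm minus 630 nm. % inhibition was taken versus DMSO, with IC50 by probit; mean ± SD of three experiments in triplicate.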

[2] = Cytotoxicity against human U87MG cells assessed as growth inhibition after 72 hrs by MTT assay; assay type: functional, cell-based, U-87MG ATCC; details: U-87 MG; method in brief: as §1
[3] = test system: A549; assay: Cytotoxicity against human A549 cells assessed as growth inhibition after 72 hrs by MTT assay; assay type: functional, cell-based; details: A549, 72 h; method in brief: as §1
[4] = Cytotoxicity against human PC3 cells assessed as growth inhibition after 72 hrs by MTT assay; assay type: functional, cell-based; details: PC-3, 72 h; method in brief: as §1
[5] = test system: MDA-MB-231; assay: Cytotoxicity against human MDA-MB-231 cells assessed as growth inhibition after 72 hrs by MTT assay; assay type: functional, cell-based; details: MDA-MB-231, 72 h; method in brief: as §1

Compound: O=C1c2ccccc2Nc2ccccc2N1Cc1cn(Cc2cccc3c2OCO3)nn1
- IC50 [1]: 17.8 µM
- IC50 [2]: 13.5 µM
- IC50 [3]: 10.7 µM
- IC50 [4]: 10.7 µM
- IC50 [5]: 10.2 µM

Compound: O=c1[nH]cc(F)c(=O)[nH]1 [FLUOROURACIL]
- IC50 [2]: 3.61 µM
- IC50 [3]: 3.47 µM
- IC50 [4]: 1.44 µM

Compound: O=C1c2ccccc2Nc2ccccc2N1Cc1cn(Cc2ccc(F)cc2)nn1
- IC50 [1]: > 50 µM
- IC50 [2]: 37.7 µM
- IC50 [3]: 26.7 µM
- IC50 [4]: 17.3 µM
- IC50 [5]: 4.08 µM

Compound: O=C1c2ccccc2Nc2ccccc2N1Cc1cn(Cc2cccc([N+](=O)[O-])c2)nn1
- IC50 [1]: 0.65 µM
- IC50 [2]: 39.4 µM
- IC50 [3]: > 50 µM
- IC50 [4]: 0.47 µM
- IC50 [5]: 1.52 µM

Compound: O=C1Nc2ccccc2Nc2ccccc21
- IC50 [1]: > 50 µM
- IC50 [2]: 8.97 µM
- IC50 [3]: 37.1 µM
- IC50 [4]: 41.9 µM
- IC50 [5]: > 50 µM

Compound: COc1ccc(OC)c(Cn2cc(CN3C(=O)c4ccccc4Nc4ccccc43)nn2)c1
- IC50 [1]: 7.48 µM
- IC50 [2]: 31.2 µM
- IC50 [3]: 13.3 µM
- IC50 [4]: > 50 µM
- IC50 [5]: 3.5 µM

Compound: O=C1c2ccccc2Nc2ccccc2N1Cc1cn(Cc2ccc([N+](=O)[O-])cc2)nn1
- IC50 [1]: 0.93 µM
- IC50 [2]: 32.9 µM
- IC50 [3]: 47.9 µM
- IC50 [4]: > 50 µM
- IC50 [5]: 42.6 µM

Compound: O=C1c2ccccc2Nc2ccccc2N1Cc1cn(Cc2ccccc2F)nn1
- IC50 [1]: 5.27 µM
- IC50 [2]: 48.2 µM
- IC50 [3]: 11.3 µM
- IC50 [4]: 8.63 µM
- IC50 [5]: > 50 µM

Compound: C#CCN1C(=O)c2ccccc2Nc2ccccc21
- IC50 [1]: 7.63 µM
- IC50 [2]: 22.2 µM
- IC50 [3]: 19 µM
- IC50 [4]: 0.98 µM
- IC50 [5]: 16.5 µM

Compound: O=C1c2ccccc2Nc2ccccc2N1Cc1cn(Cc2ccc(Cl)cc2)nn1
- IC50 [1]: 39 µM
- IC50 [2]: 24.3 µM
- IC50 [3]: 4.97 µM
- IC50 [4]: 1.12 µM
- IC50 [5]: 2.31 µM

Compound: COc1cc(Cn2cc(CN3C(=O)c4ccccc4Nc4ccccc43)nn2)cc(OC)c1OC
- IC50 [1]: 10.3 µM
- IC50 [2]: 1.78 µM
- IC50 [3]: 8.78 µM
- IC50 [4]: > 50 µM
- IC50 [5]: 0.43 µM

Compound: O=C1c2ccccc2Nc2ccccc2N1Cc1cn(Cc2ccc(OC(F)(F)F)cc2)nn1
- IC50 [1]: 29.6 µM
- IC50 [2]: > 50 µM
- IC50 [3]: > 50 µM
- IC50 [4]: > 50 µM
- IC50 [5]: > 50 µM

Compound: O=C1c2ccccc2Nc2ccccc2N1Cc1cn(Cc2cccc(F)c2)nn1
- IC50 [1]: 4.12 µM
- IC50 [2]: 2.06 µM
- IC50 [3]: 8.37 µM
- IC50 [4]: 7.21 µM
- IC50 [5]: 3.53 µM
